Measurements taken from ChEMBL document CHEMBL4354812, “N-Benzyl/Aryl Substituted Tryptanthrin as Dual Inhibitors of Indoleamine 2,3-Dioxygenase and Tryptophan 2,3-Dioxygenase” (J Med Chem, 2019).
The source made the active and inactive calls. The rule behind the calls is not given here.

What was measured:
[1] = target: T1, Indoleamine 2,3-dioxygenase 2 (Homo sapiens, UniProt Q6ZQW0); assay: Inhibition of C-terminal His6-tagged human IDO2 (14 to 420 residues) expressed in Escherichia coli BL21 (DE3) assessed as reduction in conversion of L-tryptophan to N-formyl kynurenine using L-tryptophan as substrate after 30 mins by methylene blue dye based microplate reader analysis
T1 sequence (Q6ZQW0 whole entry): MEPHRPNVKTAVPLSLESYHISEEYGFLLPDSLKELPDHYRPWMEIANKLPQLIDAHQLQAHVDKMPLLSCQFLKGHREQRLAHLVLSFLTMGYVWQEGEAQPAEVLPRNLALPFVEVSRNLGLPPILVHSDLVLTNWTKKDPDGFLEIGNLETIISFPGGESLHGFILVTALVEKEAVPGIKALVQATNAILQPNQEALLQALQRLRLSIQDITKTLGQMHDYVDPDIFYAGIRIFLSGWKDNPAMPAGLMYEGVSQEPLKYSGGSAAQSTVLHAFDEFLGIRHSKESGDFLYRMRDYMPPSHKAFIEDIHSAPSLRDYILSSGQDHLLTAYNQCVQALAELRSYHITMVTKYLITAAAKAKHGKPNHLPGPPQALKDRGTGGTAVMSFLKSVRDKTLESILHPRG
In short: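 Recombinant enzyme with L-Trp substrate, ascorbic acid 40 mM, methylene blue 20 μM and catalase 200 μg/mL in potassium phosphate buffer. Conditions were pH 7.0 with 400 μM L-Trp for TDO, and pH 7.5 with 30 mM L-Trp for IDO2. Reaction ran 30 min at 37 °C, stopped with TCA, heated 65 °C 15 min. Kyn detected with DMAB at 492 nm. IC50 by nonlinear regression.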

[2] = target: T2, Tryptophan 2,3-dioxygenase (Homo sapiens, UniProt P48775); assay: Inhibition of recombinant human TDO expressed in Escherichia coli BL21 (DE3) assessed as reduction in conversion of L-tryptophan to N-formyl kynurenine using L-tryptophan as substrate after 30 mins by methylene blue assay
Target sequence in this assay (P48775 whole entry): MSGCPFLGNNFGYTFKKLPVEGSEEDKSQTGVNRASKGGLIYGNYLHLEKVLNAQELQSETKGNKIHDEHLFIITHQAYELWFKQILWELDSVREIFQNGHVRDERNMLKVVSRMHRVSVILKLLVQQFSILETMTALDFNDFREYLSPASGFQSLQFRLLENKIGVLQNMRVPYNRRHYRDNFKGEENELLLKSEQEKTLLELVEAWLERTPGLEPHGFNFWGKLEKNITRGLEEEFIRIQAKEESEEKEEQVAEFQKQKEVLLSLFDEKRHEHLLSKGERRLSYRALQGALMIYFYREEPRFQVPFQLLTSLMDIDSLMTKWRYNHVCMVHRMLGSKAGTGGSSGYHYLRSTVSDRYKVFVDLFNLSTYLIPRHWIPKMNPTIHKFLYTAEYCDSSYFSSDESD

[3] = target: T3, Indoleamine 2,3-dioxygenase 1 (Homo sapiens, UniProt P14902); assay: Inhibition of IDO1 in IFN-gamma stimulated human HeLa cells assessed as reduction in kynurenine production incubated for 18 hrs; type: cell-based
In short: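 HeLa cells were seeded 25 000/well overnight, then exposed to inhibitor dilutions with 100 ng/mL human IFN-γ (final) for 18 h at 37 °C. Medium was treated with TCA at 50 °C for 30 min to hydrolyze NFK to Kyn. Kyn was read with 2% DMAB at 492 nm. IC50 by nonlinear regression.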
Target sequence in this assay (P14902 whole entry): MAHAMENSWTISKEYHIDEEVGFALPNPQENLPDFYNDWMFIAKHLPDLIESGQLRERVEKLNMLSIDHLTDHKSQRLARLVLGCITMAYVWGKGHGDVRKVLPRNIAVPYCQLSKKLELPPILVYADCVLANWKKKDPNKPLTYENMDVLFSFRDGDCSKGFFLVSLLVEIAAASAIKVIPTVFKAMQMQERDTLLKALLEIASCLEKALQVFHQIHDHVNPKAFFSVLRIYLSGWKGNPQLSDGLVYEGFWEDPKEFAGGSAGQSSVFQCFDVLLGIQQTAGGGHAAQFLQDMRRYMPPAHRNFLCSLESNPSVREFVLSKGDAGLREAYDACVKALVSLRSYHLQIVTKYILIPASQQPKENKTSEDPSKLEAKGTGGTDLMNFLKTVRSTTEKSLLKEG

[4] = target: T1, Indoleamine 2,3-dioxygenase 2; assay: Inhibition of human IDO2 transfected in human U87MG cells assessed as reduction in kynurenine production using L-tryptophan as substrate incubated with for 6 hrs; type: cell-based
In short: (§1)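 U87 MG cells (hIDO2) or HEK293 cells (hTDO) were transiently transfected at 80% confluence, with empty vector as control. After 18 h, cells were seeded 2.5 × 10⁴/well in medium with 200 μM L-Trp. Compound serial dilutions were added after a further 6 h (IDO2) or 12 h (TDO). Reactions were stopped 24 h (IDO2) or 8 h (TDO) later with TCA, heated 65 °C 15 min, and Kyn read with DMAB at 492 nm. IC50 by nonlinear regression.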

[5] = target: T2, Tryptophan 2,3-dioxygenase; assay: Inhibition of human TDO transfected in HEK293 cells assessed as reduction in kynurenine production using L-tryptophan as substrate incubated for 12 hrs; type: cell-based; in short: as §1
Target sequence in this assay (P48775 whole entry): as the sequence (P48775 whole entry) above

[6] = target: T3, Indoleamine 2,3-dioxygenase 1; assay: Uncompetitive inhibition of recombinant human IDO1 expressed in Escherichia coli BL21 cells assessed inhibition constant using varying concentration of L-tryptophan as substrate by Dixon plot analysis
In short: (§2)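 Enzymatic assays of the kynurenine-forming reaction were run with varying L-Trp. Ki was derived by plotting [S]/V against inhibitor concentration [I], with inhibition type assigned from the graphical pattern.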
Target sequence in this assay (P14902 whole entry): as the sequence (P14902 whole entry) above

[7] = target: T1, Indoleamine 2,3-dioxygenase 2; assay: Uncompetitive inhibition of C-terminal His6-tagged human IDO2 (14 to 420 residues) expressed in Escherichia coli BL21 (DE3) assessed as inhibition constant using varying concentration of L-tryptophan as substrate by Dixon plot analysis; in short: as §2
[8] = target: T2, Tryptophan 2,3-dioxygenase; assay: Uncompetitive inhibition of recombinant human TDO expressed in Escherichia coli BL21 (DE3) assessed as assessed as inhibition constant using varying concentration of L-tryptophan as substrate by Dixon plot analysis; in short: as §2
Target sequence in this assay (P48775 whole entry): as the sequence (P48775 whole entry) above

[9] = target: T1, Indoleamine 2,3-dioxygenase 2; assay: Noncompetitive inhibition of C-terminal His6-tagged human IDO2 (14 to 420 residues) expressed in Escherichia coli BL21 (DE3) assessed as inhibition constant using varying concentration of L-tryptophan as substrate by Dixon plot analysis; in short: as §2
[10] = target: T2, Tryptophan 2,3-dioxygenase; assay: Mixed uncompetitive inhibition of recombinant human TDO expressed in Escherichia coli BL21 (DE3) assessed as inhibition constant using varying concentration of L-tryptophan as substrate by Dixon plot analysis; in short: as §2
Target sequence in this assay (P48775 whole entry): as above

[11] = target: T3, Indoleamine 2,3-dioxygenase 1; assay: Noncompetitive inhibition of recombinant human IDO1 expressed in Escherichia coli BL21 cells assessed inhibition constant using varying concentration of L-tryptophan as substrate by Dixon plot analysis; in short: as §2
Target sequence in this assay (P14902 whole entry): as the sequence (P14902 whole entry) above

[12] = target: T4, Indoleamine 2,3-dioxygenase 2 (Homo sapiens) (UniProt Q6ZQW0); assay: Binding affinity to human IDO2 assessed as change in spectral signal at 200 uM by CPMG NMR spectrometry analysis
T4 sequence (whole entry): T1 sequence (Q6ZQW0 whole entry)

[13] = target: T2, Tryptophan 2,3-dioxygenase; assay: Binding affinity to human TDO assessed as change in spectral signal at 200 uM by CPMG NMR spectrometry analysis
Target sequence in this assay (P48775 whole entry, looked up): as the sequence (P48775 whole entry) above

[14] = target: T4, Indoleamine 2,3-dioxygenase 2 (Homo sapiens); assay: Binding affinity to human IDO2 at 200 uM by STD NMR spectrometry analysis
[15] = target: T2, Tryptophan 2,3-dioxygenase; assay: Binding affinity to human TDO at 200 uM by STD NMR spectrometry analysis
Target sequence in this assay (P48775 whole entry, looked up): as the sequence (P48775 whole entry) above

Homo sapiens = organism: Homo sapiens; assay: Inhibition of IDO1/TDO in IFNgamma-treated human HeLa cells assessed as T cell proliferation at 1 uM measured after 2 days in presence of IL-2, anti-CD3 and IFN-gamma by CFSE dye based flow cytometry analysis (reference value: 11.7 %); design: scale not given: the % may be the effect or the level left
In short: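 CFSE-labelled human PBMC lymphocytes (1 × 10⁶/well) were cocultured with HeLa cells (2 × 10⁵/well), a 5:1 ratio, in 150 U/mL IL-2, 100 ng/mL anti-CD3 and 60 ng/mL IFN-γ. Compound was tested at 40 nM, 200 nM, 500 nM or 1 μM. Proliferation was read by flow cytometry after 2 days, three independent experiments.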

[16] = test system: Lewis lung carcinoma cell line; assay: Antitumor activity against mouse LLC cells implanted in C57BL/6 mouse assessed as reduction in tumor weight at 100 mg/kg, po qd administered for 2 weeks and measured post-treatment; type: functional, organism-based
In short: (§3)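 Tumor cells (LLC, or H22 ascites cells after two intraperitoneal passages in Kunming mice) injected sc into the right forelimb at 2 × 10⁶ per mouse, in female 6–8-week C57BL/6 or Kunming mice. Oral dosing once daily began at 5 mm tumor diameter and continued 2 weeks. Vehicle was 0.5% CMC-Na. Volume was read by caliper every 2 days as long × short²/2. Tumors were weighed at sacrifice. n = 9–10/group.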

[17] = test system: Lewis lung carcinoma cell line; assay: Antitumor activity against mouse LLC cells implanted in C57BL/6 mouse assessed as reduction in tumor volume at 100 mg/kg, po qd administered for 2 weeks and measured at 2 days interval during compound dosing relative to control; type: functional; design: scale not given: the % may be the effect or the level left; in short: as §3
H22 [18] = assay: Antitumor activity against mouse H22 cells implanted in Kunming mouse assessed as reduction in tumor volume at 100 mg/kg, po qd administered for 2 weeks and measured at 2 days interval during compound dosing relative to control; type: functional; design: scale not given: the % may be the effect or the level left
In short: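 H22 ascites cells (2 × 10⁶/mouse) passaged twice intraperitoneally in Kunming mice, diluted in saline, then implanted sc into the right forelimb (2 × 10⁶ cells). Therapy began once the tumor reached 5 mm diameter: oral dosing once daily in 0.5% CMC-Na, vehicle controls, for 2 weeks. Calipers every 2 days; volume = long × short²/2. n = 9−10 mice/group.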

H22 [19] = assay: Antitumor activity against mouse H22 cells implanted in Kunming mouse assessed as reduction in tumor weight at 100 mg/kg, po qd administered for 2 weeks and measured post-treatment; type: functional, organism-based; in short: as §3
Mus musculus [20] = assay: In vivo blockade of kynurenine pathway in Kunming mouse implanted with mouse H22 cells assessed as decrease in kynurenine level in serum at 100 mg/kg, po qd for 2 weeks by HPLC analysis; type: functional, organism-based
In short: (§4)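 H22 tumor-bearing Kunming mice received oral dosing once daily in 0.5% CMC-Na for 2 weeks. Serum Trp and Kyn were measured by HPLC on a C18 column with 15 mM sodium acetate (pH 3.6) containing 4% acetonitrile, UV detection at 280 and 360 nm. Kyn/Trp ratio calculated. n = 9–10/group.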

Mus musculus [21] = assay: In vivo blockade of kynurenine pathway in Kunming mouse implanted with mouse H22 cells assessed as increase in tryptophan level in serum at 100 mg/kg, po qd for 2 weeks by HPLC analysis; type: functional, organism-based; in short: as §4
[22] = target: T3, Indoleamine 2,3-dioxygenase 1; assay: Inhibition of recombinant human IDO1 expressed in Escherichia coli BL21 cells assessed as reduction in conversion of L-tryptophan to N-formyl kynurenine using L-tryptophan as substrate after 30 mins by methylene blue dye based microplate reader analysis
Target sequence in this assay (P14902 whole entry): as the sequence (P14902 whole entry) above

[23] = target: T3, Indoleamine 2,3-dioxygenase 1; assay: Competitive inhibition of recombinant human IDO1 expressed in Escherichia coli BL21 cells assessed as apparent inhibition constant using varying concentration of L-tryptophan as substrate by Dixon plot analysis
Target sequence in this assay (P14902 whole entry): as above

[24] = target: T3, Indoleamine 2,3-dioxygenase 1; assay: Binding affinity to heme in human IDO1 assessed as Soret band red shift from 405 nm to […] at 375 uM and pH 6.5 under normal atmospheric condition by UV-vis spectroscopy analysis
Target sequence in this assay (P14902 whole entry, looked up): as the sequence (P14902 whole entry) above

Row | Compound | IC50 [1] | IC50 [2] | IC50 ([3]; read-out: IC50) | IC50 [4] | IC50 [5] | Ki [8] | Ki [10] | other results
1 | CN1CCN(c2ccc3nc4n(c(=O)c3c2)-c2ccccc2C4=O)CC1 | 82.6 µM | 6.75 µM | 2.96 µM | 48.7 µM | 0.47 µM | 18 µM | – | Ki ([6]; read-out: Ki): 7.57 µM; Ki [7]: 48.7 µM
2 | CN(C)c1ccc2nc3n(c(=O)c2c1)-c1ccc(F)cc1C3=O | 91.3 µM | 3.82 µM | 0.59 µM | 90.9 µM | 0.27 µM | 1.24 µM | – | Ki ([6]; read-out: Ki): 8.82 µM; Ki [9]: 45.3 µM
3 | O=C1c2cc(F)ccc2-n2c1nc1ccc(CN3CCNCC3)cc1c2=O | – | – | – | – | 0.09 µM | 0.12 µM | – | –
4 | CN(C)Cc1ccc2nc3n(c(=O)c2c1)-c1ccc(F)cc1C3=O | – | – | – | – | 0.06 µM | – | 0.09 µM | –
5 | O=C1c2cc(F)ccc2-n2c1nc1ccc(N3CCCCC3)cc1c2=O | 40.1 µM | 10.1 µM | 2.24 µM | 22.2 µM | 3.7 µM | 1.56 µM | – | Ki ([6]; read-out: Ki): 4.34 µM; Ki [7]: 26.8 µM
6 | CN1CCN(c2ccc3nc4n(c(=O)c3c2)-c2ccc(F)cc2C4=O)CC1 | 46.8 µM | 2.59 µM | 1.87 µM | 79 µM | 0.25 µM | – | 0.17 µM | Ki ([11]; read-out: Ki): 6.92 µM; Ki [9]: 19.9 µM
7 | NS(=O)(=O)NCCNc1nonc1C(=NO)Nc1ccc(F)c(Br)c1 [EPACADOSTAT] | 10.3 µM | – | – | – | – | – | – | –
8 | O=C1c2cc(F)ccc2-n2c1nc1ccc(CN3CCOCC3)cc1c2=O | – | – | – | – | 0.07 µM | 0.34 µM | – | –
9 | CN1CCN(Cc2ccc3nc4n(c(=O)c3c2)-c2ccccc2C4=O)CC1 | – | – | 0.18 µM | – | 0.18 µM | – | 0.42 µM | –
10 | Cn1cc(C[C@H](N)C(=O)O)c2ccccc21 [(L)-1-METHYLTRYPTOPHAN] | – | – | – | – | – | – | – | Activity [12]: inactive; Activity [13]: inactive; Activity [14]: inactive; Activity [15]: inactive; Activity (Homo sapiens): 15.8%; Activity [16]: Active; Activity [17]: 33.6%; Activity (H22 [18]): 15.8%; Activity (H22 [19]): Active; Activity (Mus musculus [20]): Active; Activity (Mus musculus [21]): inactive
11 | O=C1c2cc(F)ccc2-n2c1nc1ccc(N3CCOCC3)cc1c2=O | 79.9 µM | 6.4 µM | – | 20.3 µM | 0.5 µM | 2.36 µM | – | IC50 [22]: Not Active; IC50 ([3]; hela): Not Active; Ki [23]: Not Active; Ki [6]: Not Active; Ki [11]: Not Active; Ki [7]: 39.1 µM
12 | O=C1c2cc(F)ccc2-n2c1nc1ccc(N3CCNCC3)cc1c2=O | 41.6 µM | 3.15 µM | 0.76 µM | 17.8 µM | 0.29 µM | – | 0.67 µM | Ki ([6]; read-out: Ki): 6.08 µM; Ki [7]: 36.9 µM
13 | CC(C)(C)OC(=O)N1CCN(Cc2ccc3nc4n(c(=O)c3c2)-c2ccc(F)cc2C4=O)CC1 | – | – | – | – | 0.07 µM | – | 0.13 µM | –
14 | NS(=O)(=O)NCCNc1nonc1/C(=N/O)Nc1ccc(F)c(Br)c1 | – | – | – | – | – | – | – | Activity [24]: Active
